From ChEMBL document CHEMBL1153702, “Synthesis and cytotoxic activity of 2-methylimidazo[1,2-a]pyridine- and quinoline-substituted 2-aminopyrimidine derivatives” (Eur J Med Chem, 2010)
Active and inactive are the calls of the source. The rule behind the calls is not given here.

Key:
[1] = test system: HCT-15; assay: Cytotoxicity against human HCT15 cells at 50 uM after 48 hrs by SRB assay; assay type: functional; settings: for inhibition at 50 µM: HCT-15, 48 h
How it was run: (§1)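 Cells in RPMI-1640 with 10% FCS at 37 °C, 5% CO2; 5–10 × 10^3 cells/well seeded 24 h, then exposed 48 h to 50 μM compound (DMSO stock; 5-fluorouracil at same concentration as positive control). TCA-fixed at 4 °C 1 h, stained with 0.4% SRB, dye solubilized in 10 mM Tris base, OD 515 nm; % growth inhibition, mean of three experiments in triplicate.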

[2] = test system: SK-LU-1; assay: Cell cycle arrest in human SK-LU-1 cells assessed as accumulation at G1 phase after 24 hrs by flow cytometry; assay type: functional
[3] = test system: K562; assay: Cytotoxicity against human K562 cells at 50 uM after 48 hrs by SRB assay; assay type: functional; settings: for inhibition at 50 µM: K562, 48 h; how it was run: as §1
[4] = test system: MCF7; assay: Cell cycle arrest in human MCF7 cells assessed as accumulation at G1 phase after 24 hrs by flow cytometry; assay type: functional
[5] = test system: SK-LU-1; assay: Induction of apoptosis in human SK-LU-1 cells assessed as apoptotic cells after 48 hrs using annexin-V-FITC/propidium iodide staining by flow cytometry; assay type: functional, cell-based
How it was run: (§2)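 2.5 × 10^5 cells per well attached 24 h, then treated 48 h with compound or DMSO vehicle at the highest concentration used. Adherent plus floating cells washed in PBS, resuspended in annexin-binding buffer, stained with annexin V-FITC and propidium iodide 10 min in the dark at room temperature; 10,000 events analysed by flow cytometry, quadrants scoring apoptotic versus late apoptotic/necrotic cells.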

[6] = test system: SK-LU-1; assay: Cytotoxicity against human SK-LU-1 cells after 48 hrs by SRB assay; assay type: functional, cell-based; settings: SK-LU-1, 48 h
How it was run: (§3)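 SRB protein-staining assay: 5–10 × 10^3 cells/well in RPMI-1640/10% FCS, allowed 24 h to attach, then 48 h with compound dissolved from DMSO stock; TCA fixation, 0.4% SRB staining, Tris-solubilized dye read at 515 nm. IC50 from dose-response curve by non-linear regression; mean ± SD of three independent experiments.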

[7] = test system: MCF7; assay: Cell cycle arrest in human MCF7 cells assessed as accumulation at G2/M phase after 24 hrs by flow cytometry; assay type: functional
[8] = test system: MCF7; assay: Cytotoxicity against human MCF7 cells after 48 hrs by SRB assay; assay type: functional, cell-based; settings: MCF7, 48 h; how it was run: as §3
[9] = target: Cyclin-dependent kinase 1/cyclin B1 (Homo sapiens) (UniProt P06493+P14635); settings: at 7 µM
[10] = test system: SK-LU-1; assay: Induction of apoptosis in human SK-LU-1 cells assessed as necrotic cells after 48 hrs using annexin-V-FITC/propidium iodide staining by flow cytometry; assay type: functional, cell-based; how it was run: as §2
[11] = test system: SK-LU-1; assay: Cytotoxicity against human SK-LU-1 cells at 50 uM after 48 hrs by SRB assay; assay type: functional; settings: SK-LU-1, 48 h; how it was run: as §1
[12] = test system: MCF7; assay: Cytotoxicity against human MCF7 cells at 50 uM after 48 hrs by SRB assay; assay type: functional; settings: MCF7, 48 h; how it was run: as §1
[13] = test system: SK-LU-1; assay: Cell cycle arrest in human SK-LU-1 cells assessed as accumulation at G2/M phase after 24 hrs by flow cytometry; assay type: functional
[14] = test system: SK-LU-1; assay: Cell cycle arrest in human SK-LU-1 cells assessed as accumulation at S phase after 24 hrs by flow cytometry; assay type: functional
[15] = test system: MCF7; assay: Cell cycle arrest in human MCF7 cells assessed as accumulation at S phase after 24 hrs by flow cytometry; assay type: functional
[16] = test system: U-251; assay: Cytotoxicity against human U251 cells at 50 uM after 48 hrs by SRB assay; assay type: functional; settings: U-251, 48 h; how it was run: as §1
[17] = test system: PC-3; assay: Cytotoxicity against human PC3 cells at 50 uM after 48 hrs by SRB assay; assay type: functional; settings: PC-3, 48 h; how it was run: as §1

Cyclin-dependent kinase 1/cyclin B1 (Homo sapiens), sequence (P06493 whole entry, looked up): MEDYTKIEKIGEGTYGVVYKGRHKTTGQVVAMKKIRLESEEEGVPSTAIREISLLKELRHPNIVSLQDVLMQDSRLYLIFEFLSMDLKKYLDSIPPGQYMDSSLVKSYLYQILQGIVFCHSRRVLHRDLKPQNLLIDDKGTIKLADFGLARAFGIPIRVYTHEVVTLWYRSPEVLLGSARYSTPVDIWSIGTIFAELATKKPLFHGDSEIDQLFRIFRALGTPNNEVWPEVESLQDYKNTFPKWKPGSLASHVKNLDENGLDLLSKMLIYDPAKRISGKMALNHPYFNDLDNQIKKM
Cyclin-dependent kinase 1/cyclin B1 (Homo sapiens), sequence (P14635 whole entry, looked up): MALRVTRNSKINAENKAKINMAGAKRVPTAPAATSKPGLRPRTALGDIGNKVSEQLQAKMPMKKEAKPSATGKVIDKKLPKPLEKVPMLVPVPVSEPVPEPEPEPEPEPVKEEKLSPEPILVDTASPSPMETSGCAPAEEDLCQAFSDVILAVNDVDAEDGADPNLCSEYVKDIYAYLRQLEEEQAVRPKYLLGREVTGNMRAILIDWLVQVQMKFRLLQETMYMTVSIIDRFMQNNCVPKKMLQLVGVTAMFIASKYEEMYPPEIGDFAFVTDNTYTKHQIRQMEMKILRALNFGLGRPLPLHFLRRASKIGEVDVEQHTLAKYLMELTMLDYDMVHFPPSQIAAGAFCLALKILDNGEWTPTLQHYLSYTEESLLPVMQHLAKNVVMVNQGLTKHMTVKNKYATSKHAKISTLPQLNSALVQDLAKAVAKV

SMILES	inhibition at 50 µM [1]	Activity [2]	inhibition at 50 µM [3]	Activity [4]	Activity [5]	IC50 [6]	Activity [7]	IC50 [8]	inhibition [9]	Activity [10]	inhibition at 50 µM [11]	inhibition at 50 µM [12]	Activity [13]	Activity [14]	Activity [15]	inhibition at 50 µM [16]	inhibition at 50 µM [17]	inhibition [1]	inhibition [3]
Cc1ccc(Nc2nccc(-c3c(C)nc4ccccn34)n2)cc1	95.2%	4.7%	89.4%	60.8%	Active	19.7 nM	14.7%	59 nM	59%	inactive	100%	88.5%	77.5%	20.9%	25.3%	100%	94.2%	–	–
Cc1nc2ccccn2c1-c1ccnc(Nc2ccc(C=O)s2)n1	85.4%	42.5%	88.1%	54.5%	Active	1540 nM	22.2%	4270 nM	52%	inactive	100%	75.9%	48%	13.9%	15.7%	57.8%	49.5%	–	–
Nc1nccc(-c2cnc3ccccc3c2)n1	–	–	–	–	–	> 50000 nM	–	> 50000 nM	–	–	59.3%	100%	–	–	–	38.5%	31.9%	inactive	inactive
FC(F)(F)c1ccc(Nc2nccc(-c3ccnc4ccccc34)n2)cc1	100%	–	–	–	–	1720 nM	–	1650 nM	–	–	100%	100%	–	–	–	91.8%	87.3%	–	inactive
Cc1ccc(Nc2nccc(-c3ccnc4ccccc34)n2)cc1	100%	8.1%	50.9%	18.7%	Active	1400 nM	64.7%	600 nM	75%	inactive	100%	100%	74%	22%	15.1%	100%	100%	–	–
FC(F)(F)c1ccc(Nc2nccc(-c3c(C(F)(F)F)nc4ccccn34)n2)cc1	94.4%	–	94.2%	–	–	745 nM	–	290 nM	–	–	95%	100%	–	–	–	100%	92%	–	–
FC(F)(F)c1ccc(Nc2nccc(-c3cnc4ccccc4c3)n2)cc1	24%	–	–	–	–	–	–	> 50000 nM	–	–	35.4%	80.9%	–	–	–	49.8%	22.9%	–	inactive
Nc1nccc(-c2c(C(F)(F)F)nc3ccccn23)n1	–	–	56.3%	–	–	56500 nM	–	53700 nM	–	–	71%	100%	–	–	–	92.2%	74%	–	–
O=c1[nH]cc(F)c(=O)[nH]1 [FLUOROURACIL]	71.3%	–	73.7%	–	–	–	–	–	–	–	70.5%	65.1%	–	–	–	64.2%	45.4%	–	–
Nc1nccc(-c2ccnc3ccccc23)n1	–	–	9.4%	–	–	> 50000 nM	–	40200 nM	–	–	78.2%	100%	–	–	–	100%	77.4%	inactive	–
Cc1ccc(Nc2nccc(-c3c(C(F)(F)F)nc4ccccn34)n2)cc1	100%	–	100%	–	Active	175 nM	–	44 nM	–	inactive	100%	100%	–	–	–	100%	100%	–	–
Cn1cnc2c(NCc3ccccc3)nc(NCCO)nc21 [OLOMOUCINE]	–	44.2%	–	60.6%	–	–	23.2%	–	–	–	–	–	31.8%	19.7%	15.1%	–	–	–	–
Cc1nc2ccccn2c1-c1ccnc(Nc2ccc(C(F)(F)F)cc2)n1	88.6%	–	84.8%	–	–	34 nM	–	66 nM	60%	–	100%	83.4%	–	–	–	85.6%	64.5%	–	–
Cc1ccc(Nc2nccc(-c3cnc4ccccc4c3)n2)cc1	30.3%	–	–	–	–	–	–	50000 nM	73%	–	46.3%	100%	–	–	–	87.7%	59.5%	–	inactive
